According to ChEMBL document CHEMBL2046311, “Design, synthesis, and molecular hybrids of caudatin and cinnamic acids as novel anti-hepatitis B virus agents” (Eur J Med Chem, 2012):

Assays:
[1] = Cytotoxicity against human HepG2(2.2.15) cells by modified-MTT assay; format: cell-based
Summary of the method: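 HepG 2.2.15 cells in RPMI-1640 with 10% fetal calf serum at 37 °C, 5% CO2. Compounds in DMSO, final DMSO below 2.5 μL/mL. Viability read by modified MTT method. CC50 is the mean of at least two experiments.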

Hepatitis B virus [2] = assay: Antiviral activity against Hepatitis B virus infected in human HepG2(2.2.15) cells assessed as inhibition of viral DNA replication by PCR analysis; format: functional, organism-based
Summary of the method: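 HepG 2.2.15 cells grown in RPMI-1640 with 10% fetal calf serum, […] and penicillin/streptomycin at 37 °C, 5% CO2. Compounds added in DMSO, kept below 2.5 μL/mL. HBV DNA quantified by SYBR Green real-time PCR with HBV-specific primers spanning 541–591 bp. IC50 values are means of at least two experiments.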

[3] = Selectivity index, ratio of CC50 for human HepG2(2.2.15) cells to IC50 for Hepatitis B virus infected in human HepG2(2.2.15) cells assessed as inhibition of viral e antigen secretion; format: functional
Summary of the method: (§1)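 SI calculated as CC50 (MTT, HepG 2.2.15) divided by IC50 for the named read-out (HBV DNA by real-time PCR, or HBeAg or HBsAg secretion by ELISA), in the same cell line.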

[4] = Selectivity index, ratio of CC50 for human HepG2(2.2.15) cells to IC50 for Hepatitis B virus infected in human HepG2(2.2.15) cells assessed as inhibition of viral surface antigen secretion; format: functional; summary of the method: as §1
Hepatitis B virus [5] = assay: Antiviral activity against Hepatitis B virus infected in human HepG2(2.2.15) cells assessed as inhibition of viral surface antigen secretion by ELISA; format: functional, organism-based
Summary of the method: (§2)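 HepG 2.2.15 cells in RPMI-1640 with 10% fetal calf serum at 37 °C, 5% CO2. Compounds dissolved in DMSO, culture DMSO below 2.5 μL/mL. Secreted HBeAg and HBsAg measured by ELISA. IC50 values are means of at least two experiments.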

Hepatitis B virus [6] = assay: Antiviral activity against Hepatitis B virus infected in human HepG2(2.2.15) cells assessed as inhibition of viral e antigen secretion by ELISA; format: functional, organism-based; summary of the method: as §2
[7] = Selectivity index, ratio of CC50 for human HepG2(2.2.15) cells to IC50 for Hepatitis B virus infected in human HepG2(2.2.15) cells assessed as inhibition of viral DNA replication; format: functional; summary of the method: as §1

Compound	CC50 [1] [mM]	IC50 (Hepatitis B virus [2]) [µM]	Ratio CC50/IC50 [3]	Ratio CC50/IC50 [4]	IC50 (Hepatitis B virus [5]) [µM]	IC50 (Hepatitis B virus [6]) [µM]	Ratio CC50/IC50 [7]
CC(=O)[C@]1(O)CC[C@@]2(O)[C@]1(C)[C@H](OC(=O)/C=C(\C)C(C)C)C[C@@H]1[C@@]3(C)CC[C@H](OC(=O)/C=C/c4cccc(F)c4F)CC3=CC[C@]12O	0.118	2.86	7.2	9	13.2	16.4	>41.2
CC(=O)[C@]1(O)CC[C@@]2(O)[C@]1(C)[C@H](OC(=O)/C=C(\C)C(C)C)C[C@@H]1[C@@]3(C)CC[C@H](OC(=O)/C=C/c4ccc(F)c(C(F)(F)F)c4)CC3=CC[C@]12O	> 1.33	8.93	>1.7	>18.6	71.6	798	>149.2
CCOc1cccc(/C=C/C(=O)O[C@H]2CC[C@@]3(C)C(=CC[C@]4(O)[C@@H]3C[C@@H](OC(=O)/C=C(\C)C(C)C)[C@@]3(C)[C@]4(O)CC[C@@]3(O)C(C)=O)C2)c1	> 2.14	9.3	>15.2	>85.9	24.9	141	>230.1
CC(=O)[C@]1(O)CC[C@@]2(O)[C@]1(C)[C@H](OC(=O)/C=C(\C)C(C)C)C[C@@H]1[C@@]3(C)CC[C@H](OC(=O)/C=C/c4ccccc4[N+](=O)[O-])CC3=CC[C@]12O	> 1.55	21.7	>29.4	>41.9	37	52.7	>71.4
CCOc1ccccc1/C=C/C(=O)O[C@H]1CC[C@@]2(C)C(=CC[C@]3(O)[C@@H]2C[C@@H](OC(=O)/C=C(\C)C(C)C)[C@@]2(C)[C@]3(O)CC[C@@]2(O)C(C)=O)C1	> 1.73	12	>4.3	>42.6	40.6	404	>143.8
CC(=O)[C@]1(O)CC[C@@]2(O)[C@]1(C)[C@H](OC(=O)/C=C(\C)C(C)C)C[C@@H]1[C@@]3(C)CC[C@H](OC(=O)/C=C/c4ccccc4)CC3=CC[C@]12O	> 1.42	5.91	>15	>29.3	48.3	94.2	>239.9
CC(=O)[C@]1(O)CC[C@@]2(O)[C@]1(C)[C@H](OC(=O)/C=C(\C)C(C)C)C[C@@H]1[C@@]3(C)CC[C@H](OC(=O)/C=C/c4cccc(Br)c4)CC3=CC[C@]12O	0.429	4.42	34.4	29.9	14.4	12.5	97
CC(=O)[C@]1(O)CC[C@@]2(O)[C@]1(C)[C@H](OC(=O)/C=C(\C)C(C)C)C[C@@H]1[C@@]3(C)CC[C@H](OC(=O)/C=C/c4cccc(Cl)c4)CC3=CC[C@]12O	> 1.32	12.7	>3.7	>70.1	18.8	359	>103.6
CC(=O)[C@]1(O)CC[C@@]2(O)[C@]1(C)[C@H](OC(=O)/C=C(\C)C(C)C)C[C@@H]1[C@@]3(C)CC[C@H](OC(=O)/C=C/c4ccc(Cl)c(Cl)c4)CC3=CC[C@]12O	> 1.42	14.1	>1.5	>12.7	112	949	>101.2
CC(=O)[C@]1(O)CC[C@@]2(O)[C@]1(C)[C@H](OC(=O)/C=C(\C)C(C)C)C[C@@H]1[C@@]3(C)CC[C@H](OC(=O)/C=C/c4ccc(Cl)c([N+](=O)[O-])c4)CC3=CC[C@]12O	0.45	6.31	5.7	47.3	9.52	79.5	71.3
COc1ccccc1/C=C/C(=O)O[C@H]1CC[C@@]2(C)C(=CC[C@]3(O)[C@@H]2C[C@@H](OC(=O)/C=C(\C)C(C)C)[C@@]2(C)[C@]3(O)CC[C@@]2(O)C(C)=O)C1	> 2.37	7.3	>3.1	>36.9	64	753	>324.1
COc1ccc(/C=C/C(=O)O[C@H]2CC[C@@]3(C)C(=CC[C@]4(O)[C@@H]3C[C@@H](OC(=O)/C=C(\C)C(C)C)[C@@]3(C)[C@]4(O)CC[C@@]3(O)C(C)=O)C2)cc1OC	> 1.6	11.8	>18.8	>72.7	22.1	85.2	>135.6
CC(=O)[C@]1(O)CC[C@@]2(O)[C@]1(C)[C@H](OC(=O)/C=C(\C)C(C)C)C[C@@H]1[C@@]3(C)CC[C@H](OC(=O)/C=C/c4ccccc4C)CC3=CC[C@]12O	1.37	7.2	6	16.9	81.1	230	190.4
CC(=O)[C@]1(O)CC[C@@]2(O)[C@]1(C)[C@H](OC(=O)/C=C(\C)C(C)C)C[C@@H]1[C@@]3(C)CC[C@H](OC(=O)/C=C/c4cc(F)cc(F)c4)CC3=CC[C@]12O	> 1.34	18.6	>14.8	>66	20.3	90.7	>72
COc1cc(/C=C/C(=O)O[C@H]2CC[C@@]3(C)C(=CC[C@]4(O)[C@@H]3C[C@@H](OC(=O)/C=C(\C)C(C)C)[C@@]3(C)[C@]4(O)CC[C@@]3(O)C(C)=O)C2)cc(OC)c1	> 1.02	11.7	>2.7	>34.6	29.6	380	>87.4
CC(=O)[C@]1(O)CC[C@@]2(O)[C@]1(C)[C@H](OC(=O)/C=C(\C)C(C)C)C[C@@H]1[C@@]3(C)CC[C@H](OC(=O)/C=C/c4cccc(C)c4)CC3=CC[C@]12O	> 1.39	7.22	>10.5	>54.7	25.4	132	>192.6
CC(=O)[C@]1(O)CC[C@@]2(O)[C@]1(C)[C@H](OC(=O)/C=C(\C)C(C)C)C[C@@H]1[C@@]3(C)CC[C@H](OC(=O)/C=C/c4ccc(F)c(F)c4F)CC3=CC[C@]12O	0.397	2.83	28.3	>71.1	< 5.58	14	140.2
COc1ccc(/C=C/C(=O)O[C@H]2CC[C@@]3(C)C(=CC[C@]4(O)[C@@H]3C[C@@H](OC(=O)/C=C(\C)C(C)C)[C@@]3(C)[C@]4(O)CC[C@@]3(O)C(C)=O)C2)cc1	> 1.38	10.9	>2.4	>12.9	108	569	>127.1
